Measurements taken from ChEMBL document CHEMBL1142636 (2000).
In brackets after ≈: the same amount, converted by molar mass.

Legend:
HOP-18 = experiment: Growth inhibition of human HOP18 cells; type: functional
NCI-H522 = experiment: Growth inhibition of human NCI-H522 cells; type: functional
MOLT-4 = experiment: Growth inhibition of human MOLT4 cells; type: functional
KB = experiment: Growth inhibition of human KB cells; type: functional; conditions: read-out: ED50 (the source's name)
Summary of the method: (§1)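 In-house cytotoxicity assay following an NCI protocol, run on a panel of human tumour lines: KB nasopharyngeal epidermoid carcinoma and HCT-8 ileocecal adenocarcinoma. Potency is reported as ED50 in µg/mL.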

SK-MEL-5 = experiment: Growth inhibition of human SK-MEL-5 cells; type: functional; conditions: for EC50: read-out: ED50 (the source's name)
Summary of the method: (§2)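 Tested at the NCI in its human disease-oriented in vitro screen of 60 tumour cell lines, following the Monks et al. methods. Activity is expressed as GI50, given as log molar values.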

COLO 205 = experiment: Growth inhibition of human COLO205 cells; type: functional; conditions: for EC50: read-out: ED50 (the source's name)
HCT-8 = experiment: Growth inhibition of human HCT8 cells; type: functional; conditions: read-out: ED50 (the source's name); summary of the method: as §1
SW-620 = experiment: Growth inhibition of human SW620 cells; type: functional; summary of the method: as §2
[1] = Growth inhibition of human […] cells; type: functional
SK-MEL-28 = experiment: Growth inhibition of human SK-MEL-28 cells; type: functional; summary of the method: as §2
SF-268 = experiment: Growth inhibition of human SF268 cells; type: functional; summary of the method: as §2
IGROV-1 = experiment: Growth inhibition of human IGROV1 cells; type: functional
M19-MEL = experiment: Growth inhibition of human M19-MEL cells; type: functional
Malme-3M = experiment: Growth inhibition of human MALME-3M cells; type: functional
SK-MEL-2 = experiment: Growth inhibition of human SK-MEL-2 cells; type: functional; summary of the method: as §2
UO-31 = experiment: Growth inhibition of human UO31 cells; type: functional; summary of the method: as §2
M14 = experiment: Growth inhibition of human M14 cells; type: functional
CCRF-CEM = experiment: Growth inhibition of human CCRF-CEM cells; type: functional
SF-539 = experiment: Growth inhibition of human SF539 cells; type: functional; summary of the method: as §2
HCC 2998 = experiment: Growth inhibition of human HCC2998 cells; type: functional
HOP-92 = experiment: Growth inhibition of human HOP92 cells; type: functional
HOP-62 = experiment: Growth inhibition of human HOP62 cells; type: functional
HT-29 = experiment: Growth inhibition of human HT29 cells; type: functional
786-0 = experiment: Growth inhibition of human 786-0 cells; type: functional
[2] = Growth inhibition of human RPMI8266 cells; type: functional
DMS-273 = experiment: Growth inhibition of human DMS273 cells; type: functional
NCI-H226 = experiment: Growth inhibition of human NCI-H226 cells; type: functional
SN12C = experiment: Growth inhibition of human SN12C cells; type: functional; summary of the method: as §2
TK-10 = experiment: Growth inhibition of human TK10 cells; type: functional; summary of the method: as §2
A549 = experiment: Growth inhibition of human A549 cells; type: functional
[3] = Growth inhibition of human DMS144 cells; type: functional
[4] = Growth inhibition of human OVACR5 cells; type: functional
NCI-H322M = experiment: Growth inhibition of human NCI-H322M cells; type: functional
SK-OV-3 = experiment: Growth inhibition of human SK-OV-3 cells; type: functional; summary of the method: as §2
[5] = Growth inhibition of human OVACR8 cells; type: functional
DLD-1 = experiment: Growth inhibition of human DLD1 cells; type: functional
KM12 = experiment: Growth inhibition of human KM12 cells; type: functional
SNB-75 = experiment: Growth inhibition of human SNB75 cells; type: functional; summary of the method: as §2
[6] = Growth inhibition of human HL60(TB) cells; type: functional, HL-60(TB); conditions: HL-60
U-251 = experiment: Growth inhibition of human U251 cells; type: functional; summary of the method: as §2
NCI-H460 = experiment: Growth inhibition of human NCI-H460 cells; type: functional
KM-20L2 = experiment: Growth inhibition of human KM20L2 cells; type: functional
SNB-19 = experiment: Growth inhibition of human SNB19 cells; type: functional; summary of the method: as §2
HCT-116 = experiment: Growth inhibition of human HCT116 cells; type: functional
[7] = Growth inhibition of human LXFL529 cells; type: functional; conditions: LXFL 529
XF498 = experiment: Growth inhibition of human XF498 cells; type: functional; summary of the method: as §2
K562 = experiment: Growth inhibition of human K562 cells; type: functional
LOX IMVI = experiment: Growth inhibition of human LOX IMVI cells; type: functional
ACHN = experiment: Growth inhibition of human ACHN cells; type: functional
UACC-62 = experiment: Growth inhibition of human UACC62 cells; type: functional; summary of the method: as §2
SR = experiment: Growth inhibition of human SR cells; type: functional; summary of the method: as §2
HCT-15 = experiment: Growth inhibition of human HCT15 cells; type: functional
[8] = Growth inhibition of human OVACR4 cells; type: functional

CC(C)=CCCC1(C)C=Cc2c(c(C)cc3c2[nH]c2cc(O)ccc23)O1 (stereo not drawn)
GI50 (HOP-18): 7.41 µM | GI50 (NCI-H522): 6.76 µM | GI50 (MOLT-4): 0.00324 µM | TGI (MOLT-4; read-out: pTGI): > 25.1 µM

COc1ccc2[nH]c3c(c2c1)C(=O)C(C)=CC3=O
EC50 (KB): 0.76 µg/mL (≈ 3.15 µM) | EC50 (SK-MEL-5): 0.55 µg/mL (≈ 2.28 µM) | EC50 (COLO 205): 0.87 µg/mL (≈ 3.61 µM) | EC50 (HCT-8): 7.91 µg/mL (≈ 32.8 µM)

COc1ccc2[nH]c3c(c2c1)C(=O)C=C(C)C3=O
EC50 (KB): 5.08 µg/mL (≈ 21.1 µM) | EC50 (SK-MEL-5): 6.22 µg/mL (≈ 25.8 µM) | EC50 (COLO 205): > 20 µg/mL | EC50 (HCT-8): 6.03 µg/mL (≈ 25 µM)

CC1=CC(=O)c2c([nH]c3ccc(Cl)cc23)C1=O
EC50 (KB): 3.52 µg/mL (≈ 14.3 µM) | EC50 (SK-MEL-5): 5.5 µg/mL (≈ 22.4 µM) | EC50 (COLO 205): 4.42 µg/mL (≈ 18 µM) | EC50 (HCT-8): 5.5 µg/mL (≈ 22.4 µM)

COc1cc(Cc2c(C)cc(OC)c3[nH]c4ccccc4c23)cc2c1[nH]c1ccccc12
GI50 (SW-620): 8.13 µM | GI50 [1]: 5.37 µM | GI50 (SK-MEL-28): 8.71 µM | GI50 (SF-268): 6.92 µM | GI50 (IGROV-1): 9.12 µM | GI50 (M19-MEL): 9.77 µM | GI50 (Malme-3M): 4.47 µM | GI50 (SK-MEL-2): 3.98 µM | GI50 (UO-31): 6.03 µM | GI50 (M14): 5.13 µM | GI50 (CCRF-CEM): 8.51 µM | GI50 (SF-539): 4.57 µM | GI50 (HCC 2998): 5.37 µM | GI50 (HOP-92): 7.59 µM | GI50 (NCI-H522): 5.01 µM | GI50 (HOP-62): 5.5 µM | GI50 (HT-29): 7.76 µM | GI50 (786-0): 5.37 µM | GI50 [2]: 10 µM | GI50 (DMS-273): 7.59 µM | GI50 (NCI-H226): 4.68 µM | GI50 (SN12C): 6.46 µM | GI50 (TK-10): 12 µM | GI50 (A549): 5.75 µM | GI50 [3]: 10.5 µM | GI50 [4]: 5.01 µM | GI50 (NCI-H322M): 7.24 µM | GI50 (SK-OV-3): 8.71 µM | GI50 [5]: 4.57 µM | GI50 (DLD-1): 8.91 µM | GI50 (KM12): 5.37 µM | GI50 (SNB-75): 5.75 µM | GI50 [6]: 7.94 µM | GI50 (U-251): 5.01 µM | GI50 (NCI-H460): 5.13 µM | GI50 (KM-20L2): 5.25 µM | GI50 (SNB-19): 5.89 µM | GI50 (HCT-116): 9.12 µM | GI50 [7]: 4.17 µM | GI50 (SK-MEL-5): 3.98 µM | GI50 (MOLT-4): 5.75 µM | GI50 (XF498): 6.03 µM | GI50 (K562): 7.24 µM | GI50 (COLO 205): 12 µM | GI50 (LOX IMVI): 3.89 µM | GI50 (ACHN): 4.68 µM | GI50 (UACC-62): 5.62 µM | GI50 (SR): 7.76 µM | GI50 (HCT-15): 6.92 µM

COc1ccc2c([nH]c3cc(O)c(C)cc32)c1CC=C(C)C
GI50 (SW-620): 6.76 µM | GI50 [1]: 5.37 µM | GI50 (SK-MEL-28): 25.1 µM | GI50 (SF-268): 9.55 µM | GI50 (IGROV-1): 2.29 µM | GI50 (M19-MEL): 12.3 µM | GI50 (Malme-3M): 17.4 µM | GI50 (SK-MEL-2): 25.1 µM | GI50 (UO-31): 14.5 µM | GI50 (M14): 1.62 µM | GI50 (CCRF-CEM): 5.37 µM | GI50 (SF-539): 7.94 µM | GI50 (HCC 2998): 5.5 µM | GI50 (HOP-92): 7.94 µM | GI50 (NCI-H522): 5.89 µM | GI50 (786-0): 4.37 µM | GI50 [2]: 8.32 µM | GI50 (DMS-273): 8.51 µM | GI50 (NCI-H226): 25.1 µM | GI50 (TK-10): 5.01 µM | GI50 (A549): 8.51 µM | GI50 [3]: 20.9 µM | GI50 [4]: 25.1 µM | GI50 (NCI-H322M): 10.7 µM | GI50 (SK-OV-3): 25.1 µM | GI50 [8]: 22.4 µM | GI50 [5]: 4.47 µM | GI50 (DLD-1): 9.12 µM | GI50 (SNB-75): 11.5 µM | GI50 [6]: 7.94 µM | GI50 (U-251): 5.89 µM | GI50 (NCI-H460): 5.62 µM | GI50 (KM-20L2): 16.2 µM | GI50 (SNB-19): 25.1 µM | GI50 (HCT-116): 12 µM | GI50 [7]: 8.71 µM | GI50 (SK-MEL-5): 8.13 µM | GI50 (MOLT-4): 4.9 µM | GI50 (XF498): 25.1 µM | GI50 (K562): 5.75 µM | GI50 (COLO 205): 25.1 µM | GI50 (LOX IMVI): 4.37 µM | GI50 (ACHN): 9.33 µM | GI50 (UACC-62): 9.12 µM | GI50 (SR): 7.24 µM | GI50 (HCT-15): 5.13 µM

CC1=CC(=O)c2[nH]c3ccc(F)cc3c2C1=O
EC50 (KB): 5.25 µg/mL (≈ 22.9 µM) | EC50 (SK-MEL-5): 2.51 µg/mL (≈ 11 µM) | EC50 (COLO 205): 9.19 µg/mL (≈ 40.1 µM) | EC50 (HCT-8): 5.88 µg/mL (≈ 25.7 µM)

CC1=CC(=O)c2c([nH]c3ccc(C)cc23)C1=O
EC50 (KB): 4.6 µg/mL (≈ 20.4 µM) | EC50 (SK-MEL-5): 5.29 µg/mL (≈ 23.5 µM) | EC50 (COLO 205): 3.2 µg/mL (≈ 14.2 µM) | EC50 (HCT-8): 5.47 µg/mL (≈ 24.3 µM)

CC1=CC(=O)c2c([nH]c3ccc(F)cc23)C1=O
EC50 (KB): 2.03 µg/mL (≈ 8.86 µM) | EC50 (SK-MEL-5): 5.5 µg/mL (≈ 24 µM) | EC50 (COLO 205): 4.5 µg/mL (≈ 19.6 µM) | EC50 (HCT-8): 4.76 µg/mL (≈ 20.8 µM)
